Screens (PubChem)
KCNK3 inh: human KCNK3 channel inhibition, primary screen | AID 602410 | B-score at 10 µM | O14649 | CHO-KCNK3 thallium flux, FluxOR fluorescence; active compounds read low | hit rate 0.84% among 340,000;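 active means B-score under library mean minus 4 SD, starting fluorescence ratio at most library mean plus 5 SD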;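 further: more negative B-score means stronger inhibition of thallium flux through KCNK3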
Kir21 block: inhibitors of mouse Kir2.1 inward-rectifier potassium channel | P35561 | HEK293-Kir2.1, FluxOR thallium flux fluorescence; active compounds read low | B-score at 10 µM | hit rate 0.85% among 310,000 | AID 1672;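 active means fluorescence ratio B-score at or below minus 3 SD of library scores, with starting-brightness B-score within 2 SD, cut at about -4.2 in these data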;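 further: channel flux triggered by added potassium and thallium sulfate stimulus; B-score of peak minus minimum fluorescence over baseline after thallium stimulus; more negative B-score means stronger Kir2.1 block with less thallium influx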
KCNK9 inh: inhibitors of human KCNK9 two-pore domain potassium channel; Q9NPC2; HEK293 KCNK9, FluxOR thallium flux fluorescence; active compounds read low; B-score at 10 µM; hit rate 1.2% among 310,000; AID 488922;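 active means ratio B-score over 3 SD below the library mean, with starting fluorescence within 5 SD of its mean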;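 further: negative B-score means less thallium flux so channel inhibition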
hERG protect: hERG (human) protection from proarrhythmic block | CHO-hERG, FluxOR thallium flux, dofetilide IC70 present | activation (rescue from dofetilide block), less the hit threshold, % at 10 µM | hit rate 0.51% among 310,000 | AID 1511;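 active means activation above the mean of controls blocked by dofetilide plus 5 SD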;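 further: thallium influx through hERG after potassium depolarization seen as dye fluorescence rise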
Target sequence (Q12809 whole entry, looked up): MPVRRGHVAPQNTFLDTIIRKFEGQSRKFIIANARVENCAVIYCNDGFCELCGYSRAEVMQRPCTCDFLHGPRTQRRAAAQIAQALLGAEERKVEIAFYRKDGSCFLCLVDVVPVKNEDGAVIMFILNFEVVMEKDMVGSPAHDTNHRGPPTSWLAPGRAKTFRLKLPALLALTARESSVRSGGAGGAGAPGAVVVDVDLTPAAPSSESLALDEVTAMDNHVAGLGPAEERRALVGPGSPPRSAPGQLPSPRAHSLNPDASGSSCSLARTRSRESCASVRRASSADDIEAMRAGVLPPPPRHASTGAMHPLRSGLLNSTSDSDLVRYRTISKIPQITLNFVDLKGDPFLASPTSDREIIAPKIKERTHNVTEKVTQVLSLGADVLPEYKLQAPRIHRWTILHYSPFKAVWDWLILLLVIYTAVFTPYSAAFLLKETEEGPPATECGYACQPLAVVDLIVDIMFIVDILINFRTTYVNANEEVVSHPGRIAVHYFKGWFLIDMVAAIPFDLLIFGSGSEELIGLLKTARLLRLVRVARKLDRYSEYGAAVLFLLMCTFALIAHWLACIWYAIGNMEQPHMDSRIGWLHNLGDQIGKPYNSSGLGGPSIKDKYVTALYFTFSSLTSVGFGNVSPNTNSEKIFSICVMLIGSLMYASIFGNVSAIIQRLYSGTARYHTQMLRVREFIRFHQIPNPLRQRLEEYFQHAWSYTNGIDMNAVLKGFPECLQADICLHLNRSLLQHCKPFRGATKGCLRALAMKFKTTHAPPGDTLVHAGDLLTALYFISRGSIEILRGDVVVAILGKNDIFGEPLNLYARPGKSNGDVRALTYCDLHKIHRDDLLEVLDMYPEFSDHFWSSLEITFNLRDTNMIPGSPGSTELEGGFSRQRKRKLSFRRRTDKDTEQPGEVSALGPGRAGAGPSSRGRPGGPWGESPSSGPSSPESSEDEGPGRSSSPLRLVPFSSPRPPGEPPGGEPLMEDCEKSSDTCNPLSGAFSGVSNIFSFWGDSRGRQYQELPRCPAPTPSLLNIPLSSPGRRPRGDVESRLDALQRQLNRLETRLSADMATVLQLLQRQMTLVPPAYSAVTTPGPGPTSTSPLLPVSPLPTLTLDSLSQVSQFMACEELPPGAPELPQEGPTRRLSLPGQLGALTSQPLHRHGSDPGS
KCNQ1 block: inhibitors of human KCNQ1 potassium channel; hit rate 1.3% among 310,000; AID 2642; CHO-K1 KCNQ1, FluxOR thallium flux fluorescence; active compounds read high; P51787; B-score at 10 µM;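 active means compounds whose thallium flux B-score, printed positive for inhibition, exceeds three library SD while starting fluorescence stays within three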;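 further: channel opened by potassium depolarization with thallium stimulus after 20 min compound exposure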
KCNQ1 pot: potentiates or activates the human KCNQ1 potassium channel; AID 2648; hit rate 0.35% among 310,000; CHO-K1 KCNQ1, thallium flux FluxOR fluorescence; active compounds read high; B-score at 10 µM; P51787;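 active means fluorescence ratio B-score, a plate-corrected score, at least three library SD, with initial intensity B-score within 5 SD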
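Assay system: stable KCNQ1 CHO-K1 line; medium: assay buffer, equal DMSO in all wells; timing: 90 min dye loading and 20 min compound exposure, both at room temperature; technique: kinetic FluxOR thallium fluorescence, 10-s 1-Hz baseline, 110-s post-stimulus read; read-out basis: B score of baseline-normalized fluorescence ratio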
KCNK9 inh conf: human KCNK9 inhibitor confirmation. shares compounds with KCNK9 inh. HEK293 KCNK9 cells, FluxOR thallium flux fluorescence. inhibition, % at 10 µM. hit rate 43% among 4,900. AID 492992;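 active means thallium signal inhibited by more than 5 SD of the compound-free buffer control wells, on both duplicate plates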;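 further: 0% = assay buffer control wells without compound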
Kir2-1 spec: mouse Kir2.1 off-target activity of KCNK9 modulators; shares compounds with KCNK9 inh; Kir2.1 cells, FluxOR thallium flux fluorescence; inhibition, % at 10 µM; hit rate 4% among 4,900;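 active means thallium signal drop more than 5 SD beyond the mean of the no-compound control wells, seen in both duplicate plates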;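 further: signal is fluorescence rise after thallium addition divided by baseline fluorescence; plate controls were assay buffer only for no effect and full block by chlorpromazine control for full effect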
HEK293 Tl ctr: non-induced cell nonspecific activity of KCNK9 modulators; shares compounds with KCNK9 inh; non-induced KCNK9-HEK293, FluxOR thallium flux; inhibition, % at 10 µM; hit rate 40% among 4,900; AID 492997;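 active means thallium signal drop beyond 5 SD of the untreated control mean, on both duplicate plates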;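 further: plate controls were buffer only IC0 wells for no effect and SID17386958 at its maximal inhibitory level for full effect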
* = called active by the depositor; i = inactive; x = no result given. A selection: hits, their analogues and other compounds. The true share with any hit is near 3.7%.

SMILES | KCNK3 inh | Kir21 block | KCNK9 inh | hERG protect | KCNQ1 block | KCNQ1 pot | KCNK9 inh conf | Kir2-1 spec | HEK293 Tl ctr
CCC(C)n1c(SCC(=O)Nc2ccccc2C(F)(F)F)nc2ccsc2c1=O (stereo not drawn) | i | -0.28 | -8.94* | -9.6 | i | i | 26.0%* | i | 26.5%*
c1cc2ccc3ccc(CN4CCOCC4)c4ccc(c1)c2c34 | i | 0.31 | i | -7.8 | i | i | x | x | x
COc1cccc(NC(=O)[C@H](CC(C)C)NC(=O)N2CCn3c2nc2ccccc23)c1 | i | 0.32 | -9.94* | -5.5 | i | i | i | i | i
CCC(OCC(O)CN1CCN(CCN2C(=O)c3cccc4cccc(c34)C2=O)CC1)c1ccccc1 (stereo not drawn) | i | -0.91 | i | -18.1 | i | i | i | i | i
N#Cc1ccc(OS(=O)(=O)c2ccc(-c3ccon3)s2)cc1 | i | -1.42 | i | -7.1 | i | i | x | x | x
CCOC(=O)Cc1csc(SCC(=O)Nc2cccc(Cl)c2)n1 | i | 1.02 | i | -9.3 | i | i | x | x | x
COc1cc(C(=O)Nc2cc(C(F)(F)F)ccc2N2CCOCC2)ccc1OCC(=O)N1CCOCC1 | i | 1.23 | i | -12.7 | i | i | x | x | x
COc1cc(C(=O)OCC(=O)N2CCCC2=O)cc(OC)c1C | i | x | x | x | x | x | x | x | x
Cc1ccc(NC(=O)Cn2c(=S)[nH]c3ccccc32)cc1 | i | -0.8 | i | -8.6 | i | i | x | x | x
COc1ccc(OCCNc2cc(N3CCCCC3)ccc2[N+](=O)[O-])cc1 | i | -0.44 | i | -0.1 | i | i | x | x | x
Cc1ccc(OCCOCCN2CCN(C)CC2)c(C(C)(C)C)c1 | i | -1.83 | i | -9.6 | i | i | x | x | x
Fc1ccccc1N1CCN(C2CCCN(Cc3ccccc3C(F)(F)F)C2)CC1 (stereo not drawn) | i | 0.66 | i | -13.3 | i | i | i | i | i
CN1CCN(C(c2ccccc2)c2ccc(Cl)cc2)CC1 (stereo not drawn) | i | x | x | x | x | x | x | x | x
N=c1n(CC(=O)c2ccc(Br)s2)c2ccccc2n1Cc1ccccc1 | i | 0.03 | -10.4* | -20.6 | i | i | 51.5%* | i | 30.5%*
COc1ccccc1-c1ccc(SCc2ccc(C)cc2)nn1 | i | 0.47 | i | -23.7 | i | i | i | i | i
CCOC(=O)CSc1nc(C2CC2)cc(-c2ccc(Cl)cc2)c1C#N | i | -2.15 | -9.47* | -3.5 | i | i | 53.5%* | i | i
COc1ccc(CCNC(=O)c2c([S-])n(-c3ccc(C)cc3)c3cccc[n+]23)cc1 | i | 0.18 | i | -24.1 | i | i | i | i | i
COc1ccccc1CCC(=O)OCC(=O)NC1CC1 | i | 0.82 | i | -2.9 | i | i | x | x | x
CCCCn1cnc2c(c(-c3ccccc3)c(-c3ccccc3)n2Cc2ccco2)c1=N | i | -10.3 | -13.3* | -26.5 | 10* | i | 44.5%* | i | i
COc1ccc(Nc2nccc3c2ncn3C)cc1 | i | 0.74 | i | -6.4 | i | i | x | x | x
Cc1cc(C)cc(CC2CC(=O)N(c3cc(C)ccc3C)C2=O)c1 (stereo not drawn) | i | -1.94 | i | -2.6 | i | i | i | i | i
Cc1cc(Nc2ccccc2)nn1C(=O)c1ccc([N+](=O)[O-])cc1 | i | 1.42 | i | -2.3 | i | i | x | x | x
Cc1ccc(SCCNC(=O)c2ccc([N+](=O)[O-])c(C)c2)cc1 | i | -1.99 | i | -6.8 | i | i | i | i | i
Cc1ccc(NC(=O)CN(C)C(=O)Cc2c(Cl)cccc2Cl)cc1 | i | -0.77 | i | -9.1 | i | i | x | x | x
C=CCN(c1ccccc1)S(=O)(=O)c1cccc(C(=O)Nc2cccc(C)n2)c1 | i | 0.64 | i | -11.2 | i | i | x | x | x
COc1ccc(CN(CCC(c2ccco2)C(C)C)C(C)=O)cc1OC (stereo not drawn) | i | -0.99 | i | -9.7 | i | i | x | x | x
